# According to ChEMBL document CHEMBL3739273, “Synthesis, biological activity evaluation and molecular docking studies of novel coumarin substituted thiazolyl-3-aryl-pyrazole-4-carbaldehydes” (Bioorg Med Chem Lett, 2015):
# Activity calls are given as the source filed them. No cut-off for these calls is given here.
# Columns and labels:
# [1] = tested on: HeLa; test: Anticancer activity against human HeLa cells assessed as cell viability after 48 hrs by MTT assay; assay type: functional, cell-based
# Method in brief: (§1)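 MTT cytotoxicity assay in human DU-145 prostate, MCF-7 breast and HeLa cervical cancer cell lines. Doxorubicin was the reference drug.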
# [2] = tested on: Bacillus cereus; test: Antibacterial activity against Bacillus cereus ATCC 14579 after 24 hrs by microtiter plate method; assay type: functional
# Method in brief: (§2)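 Test concentrations reported in µg/mL. Gentamycin sulfate and ampicillin were the reference drugs.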
# [3] = Anticancer activity against human DU145 cells assessed as cell viability after 48 hrs by MTT assay; assay type: functional, cell-based; settings: DU-145, 48 h; method in brief: as §1
# [4] = tested on: Klebsiella pneumoniae; test: Bactericidal activity against Klebsiella pneumoniae ATCC 43816 after 24 hrs; assay type: functional; settings: for MBC: ATCC 43816, 24 h, read-out: MBC99.9
# Method in brief: (§3)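 MBC determined by a standard MBC protocol alongside the MIC, with values in µg/mL. Gentamycin sulfate and ampicillin were the references.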
# [5] = tested on: Proteus vulgaris; test: Antibacterial activity against Proteus vulgaris ATCC 13315 assessed as growth inhibition at 100 ug/ml after 24 hrs by agar well diffusion method; assay type: functional
# Method in brief: (§4)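 Agar well diffusion. Compounds were tested at 10, 20, 100, 200 and 300 µg/mL, and the zone of inhibition was measured in mm. Gentamycin sulfate was the reference drug.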
# [6] = tested on: Bacillus spizizenii; test: Antibacterial activity against Bacillus subtilis ATCC 6633 after 24 hrs by microtiter plate method; assay type: functional; method in brief: as §2
# [7] = tested on: Bacillus spizizenii; test: Bactericidal activity against Bacillus subtilis ATCC 6633 after 24 hrs; assay type: functional; settings: for MBC: ATCC 6633, 24 h, read-out: MBC99.9; method in brief: as §3
# [8] = tested on: Escherichia coli; test: Antibacterial activity against Escherichia coli ATCC 8739 after 24 hrs by microtiter plate method; assay type: functional; method in brief: as §2
# [9] = tested on: Bacillus cereus; test: Bactericidal activity against Bacillus cereus ATCC 14579 after 24 hrs; assay type: functional; settings: for MBC: ATCC 14579, 24 h, read-out: MBC99.9; method in brief: as §3
# [10] = tested on: Staphylococcus aureus; test: Bactericidal activity against methicillin-resistant Staphylococcus aureus NCTC 13616 after 24 hrs; assay type: functional; settings: for MBC: NCTC 13616, 24 h, read-out: MBC99.9
# Method in brief: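 MBC determined by a standard MBC protocol run alongside the MIC determination. Gentamycin sulfate and ampicillin served as reference drugs.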
# [11] = tested on: Klebsiella pneumoniae; test: Antibacterial activity against Klebsiella pneumoniae ATCC 43816 assessed as growth inhibition at 100 ug/ml after 24 hrs by agar well diffusion method; assay type: functional; method in brief: as §4
# [12] = tested on: Escherichia coli; test: Bactericidal activity against Escherichia coli ATCC 8739 after 24 hrs; assay type: functional; settings: for MBC: ATCC 8739, 24 h, read-out: MBC99.9; method in brief: as §3
# [13] = tested on: Proteus vulgaris; test: Antibacterial activity against Proteus vulgaris ATCC 13315 after 24 hrs by microtiter plate method; assay type: functional; method in brief: as §2
# [14] = molecular target: T1, Cytochrome P450 2A6 (Homo sapiens, UniProt P11509); test: Inhibition of human microsomal CYP2A6; assay type: ADME
# T1 sequence (P11509 whole entry): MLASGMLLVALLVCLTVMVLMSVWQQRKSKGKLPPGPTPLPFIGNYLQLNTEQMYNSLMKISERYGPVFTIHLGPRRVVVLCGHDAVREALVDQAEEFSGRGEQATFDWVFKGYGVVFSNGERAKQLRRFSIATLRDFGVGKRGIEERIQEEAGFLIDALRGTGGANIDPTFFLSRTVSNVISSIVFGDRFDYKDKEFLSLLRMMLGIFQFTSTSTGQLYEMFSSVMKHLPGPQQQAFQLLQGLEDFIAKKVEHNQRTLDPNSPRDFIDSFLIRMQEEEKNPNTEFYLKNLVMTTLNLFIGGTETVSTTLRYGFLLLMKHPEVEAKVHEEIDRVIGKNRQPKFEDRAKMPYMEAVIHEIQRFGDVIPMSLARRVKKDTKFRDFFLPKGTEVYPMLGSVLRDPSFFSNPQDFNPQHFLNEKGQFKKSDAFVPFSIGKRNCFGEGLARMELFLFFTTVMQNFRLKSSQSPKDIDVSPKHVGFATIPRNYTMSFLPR
# [15] = tested on: Proteus vulgaris; test: Bactericidal activity against Proteus vulgaris ATCC 13315 after 24 hrs; assay type: functional; settings: for MBC: ATCC 13315, 24 h, read-out: MBC99.9; method in brief: as §3
# [16] = tested on: Klebsiella pneumoniae; test: Antibacterial activity against Klebsiella pneumoniae ATCC 43816 after 24 hrs by microtiter plate method; assay type: functional; method in brief: as §2
# [17] = tested on: Escherichia coli; test: Antibacterial activity against Escherichia coli ATCC 8739 assessed as growth inhibition at 100 ug/ml after 24 hrs by agar well diffusion method; assay type: functional; method in brief: as §4
# [18] = tested on: MCF7; test: Anticancer activity against human MCF7 cells assessed as cell viability after 48 hrs by MTT assay; assay type: functional, cell-based; settings: MCF7, 48 h; method in brief: as §1
# [19] = tested on: Staphylococcus aureus; test: Antibacterial activity against methicillin-resistant Staphylococcus aureus NCTC 13616 assessed as growth inhibition at 100 ug/ml after 24 hrs by agar well diffusion method; assay type: functional, organism-based
# Method in brief: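 Agar well diffusion assay with compounds applied to wells at several concentrations, including the 100 level reported here. The zone of inhibition was measured in mm. Gentamycin sulfate was the standard drug.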
# [20] = tested on: Staphylococcus aureus; test: Antibacterial activity against methicillin-resistant Staphylococcus aureus NCTC 13616 after 24 hrs by microtiter plate method; assay type: functional
# [21] = tested on: Bacillus cereus; test: Antibacterial activity against Bacillus cereus ATCC 14579 assessed as growth inhibition at 100 ug/ml after 24 hrs by agar well diffusion method; assay type: functional; method in brief: as §4
# [22] = tested on: Bacillus spizizenii; test: Antibacterial activity against Bacillus subtilis ATCC 6633 assessed as growth inhibition at 100 ug/ml after 24 hrs by agar well diffusion method; assay type: functional, organism-based; method in brief: as §4
# [23] = n-Octanol-phosphate buffer partition coefficient, log P of the compound at pH 7.4 after 30 mins by shake flask method; assay type: physicochemical
# Method in brief: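 Shake-flask partition between n-octanol and 50 mM phosphate buffer, pH 7.4. P calculated and expressed as logP.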
Compound,IC50 [1] [µM],"MIC ([2]; ATCC 14579, 24 h) [µg/mL]",IC50 [3] [µM],MBC [4] [µg/mL],growth inhibition (GI) [5],"MIC ([6]; ATCC 6633, 24 h) [µg/mL]",MBC [7] [µg/mL],"MIC ([8]; ATCC 8739, 24 h) [µg/mL]",MBC [9] [µg/mL],MBC [10] [µg/mL],MBC [12] [µg/mL],"MIC ([13]; ATCC 13315, 24 h) [µg/mL]",Ki [14] [nM],MBC [15] [µg/mL],"MIC ([16]; ATCC 43816, 24 h) [µg/mL]",IC50 [18] [µM],growth inhibition (GI) [19],"MIC ([20]; NCTC 13616, 24 h) [µg/mL]",growth inhibition (GI) [21],growth inhibition (GI) [22],also measured
Cc1ccc(-c2nn(-c3nc(-c4cc5cc(Br)ccc5oc4=O)cs3)cc2C=O)cc1,14.1,126,20.9,250,Active,125,250,135,250,275,270,122,1.54,240,124,35.2,Active,138,Active,Active,growth inhibition (GI) [11]: Active; growth inhibition (GI) [17]: Active
O=Cc1cn(-c2nc(-c3cc4cc(Br)ccc4oc3=O)cs2)nc1-c1ccccc1,11,129,35,175,Active,125,250,118,260,175,240,124,6.02,250,117,18.2,Active,116,Active,Active,growth inhibition (GI) [11]: Active; growth inhibition (GI) [17]: Active; logD at 0.5 h [23]: 3.3
O=Cc1cn(-c2nc(-c3cc4ccccc4oc3=O)cs2)nc1-c1ccccc1,> 100,145,> 100,225,–,132,260,135,290,300,270,133,13,200,150,> 100,inactive,150,–,–,–
O=Cc1cn(-c2nc(-c3cc4c(ccc5ccccc54)oc3=O)cs2)nc1-c1ccccc1,13.1,139,11.9,225,–,123,240,133,275,270,260,150,0.057,300,150,39.5,–,135,–,–,logD at 0.5 h [23]: 3.54
GENTAMICIN,–,–,–,–,–,–,–,–,–,–,–,–,–,–,–,–,–,–,–,–,MIC [2]: 10 µg/mL; MBC99.9 [4]: 16 µg/mL; MIC [6]: 45 µg/mL; MBC99.9 [7]: 80 µg/mL; MIC [8]: 2 µg/mL; MBC99.9 [9]: 22 µg/mL; MBC99.9 [10]: 50 µg/mL; MBC99.9 [12]: 8 µg/mL; MIC [13]: 4 µg/mL; MBC99.9 [15]: 8 µg/mL; MIC [16]: 4 µg/mL; MIC [20]: 22 µg/mL
O=Cc1cn(-c2nc(-c3cc4cc(Cl)ccc4oc3=O)cs2)nc1-c1ccccc1,12.8,139,> 100,190,–,130,190,135,275,300,265,130,2.58,260,129,> 100,inactive,150,–,–,–
CC1(C)S[C@@H]2[C@H](NC(=O)[C@H](N)c3ccccc3)C(=O)N2[C@H]1C(=O)O [AMPICILLIN],–,4,–,–,–,5,10,10,8,6,18,–,–,–,–,–,–,4,–,–,–
COc1cccc2c1C(=O)c1c(O)c3c(c(O)c1C2=O)C[C@@](O)(C(=O)CO)C[C@@H]3O[C@H]1C[C@H](N)[C@H](O)[C@H](C)O1 [DOXORUBICIN],3.92,–,2.49,–,–,–,–,–,–,–,–,–,–,–,–,–,–,–,–,–,–
O=Cc1cn(-c2nc(-c3cc4cc(Cl)cc(Cl)c4oc3=O)cs2)nc1-c1ccccc1,13.8,117,41.1,175,Active,123,250,120,175,175,240,132,3.07,260,118,76.3,Active,115,Active,Active,growth inhibition (GI) [11]: Active; growth inhibition (GI) [17]: Active
COc1cccc2cc(-c3csc(-n4cc(C=O)c(-c5ccc(Cl)cc5)n4)n3)c(=O)oc12,41.9,126,38.2,260,Active,133,260,125,250,275,185,132,3.27,260,129,71.7,Active,139,Active,Active,growth inhibition (GI) [11]: Active; growth inhibition (GI) [17]: Active
O=Cc1cn(-c2nc(-c3cc4cc(Cl)cc(Cl)c4oc3=O)cs2)nc1-c1ccc(Cl)cc1,10.3,112,30.9,155,–,111,165,111,220,225,220,113,2.7,225,105,21.7,Active,112,Active,Active,logD at 0.5 h [23]: 3
Cc1ccc(-c2nn(-c3nc(-c4cc5ccccc5oc4=O)cs3)cc2C=O)cc1,37.4,135,50.2,300,–,150,300,132,270,300,260,150,11,300,150,69.5,inactive,150,–,–,–
COc1cccc2cc(-c3csc(-n4cc(C=O)c(-c5ccc(C)cc5)n4)n3)c(=O)oc12,28.2,136,31.4,300,–,150,300,133,275,300,260,142,1.93,285,150,42.6,inactive,150,–,–,–
